From ChEMBL document CHEMBL1123566, “Synthesis and cardiac electrophysiological activity of 2- and 3-[(substituted phenyl)alkyl]quinuclidines. Structure-activity relationships” (1987) come the findings set out here.

The test system of experiment [1] is Canis familiaris. In words: Conduction time was determined by intraduodenal administration of two dosages of 1 mg/kg (low dose) of compound in anesthetized dogs. Value was reported for experiment 2. It counts as functional, Canis lupus familiaris. In short, it runs like this:
(§1)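 Anesthetized dogs given the compound intraduodenally, generally as two doses with the second a cumulative total (low/high). FRP and CT measured at 15, 30 and 45 min after dosing. HR and BP taken during nonpacing intervals. Values are percent change from control per animal. Activity criterion is FRP or CT prolonged ≥12%. Vehicle: 5% dextrose in water/tragacanth.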

For experiment [2], the system named is Canis familiaris. In words: Left ventricular refractory period was determined by intraduodenal administration of two dosages of 3 mg/kg of (high dose) compound in anesthetized dogs. Value was reported for experiment 3. It counts as functional, Canis lupus familiaris, Cardiac ventricle. The gist of the method: (§2)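 Anesthetized dogs, usually given two intraduodenal doses, with the second dose cumulative (low/high). Left ventricular FRP and CT were determined at 15, 30 and 45 min after dosing. HR and BP were measured during nonpacing intervals. Values are % change from control at low/high dose, for individual animals. The vehicle-stability set used 5% dextrose in water/tragacanth (n = 8).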

Experiment [3] concerns Canis familiaris. In words: Mean arterial blood pressure was determined by intraduodenal administration of two dosages of 3 mg/kg of (high dose) compound in anesthetized dogs. Value was reported for experiment 3. It counts as functional, Canis lupus familiaris. The gist of the method:
as §2

For experiment [4], the system named is Canis familiaris. The experiment can be described thus: Conduction time was determined by intraduodenal administration of two dosages of 10 mg/kg of compound in anesthetized dogs. Value was reported for experiment 1. It counts as functional, Canis lupus familiaris. The gist of the method: as §1
Experiment [5] deals with Canis familiaris. In words: Left ventricular refractory period was determined by intraduodenal administration of two dosages of 3 mg/kg of (low dose) compound in anesthetized dogs. Value was reported for experiment 1. In kind it is functional, Canis lupus familiaris, Cardiac ventricle. The gist of the method: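 Anesthetized dogs received two intraduodenal doses, the second cumulative (low dose/high dose). Left ventricular FRP and CT were measured 15, 30 and 45 min after dosing. Heart rate and mean blood pressure were taken during nonpacing intervals. Values are percent change from control. The vehicle was 5% dextrose in water/tragacanth. Activity was defined as ≥12% prolongation of FRP or CT.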

For experiment [6], the system named is Canis familiaris. In words: Mean arterial blood pressure was determined by intraduodenal administration of two dosages of 1 mg/kg of (low dose) compound in anesthetized dogs. Value was reported for experiment 2. It counts as functional, Canis lupus familiaris. The gist of the method: as §2

For `CCCCCCC[N+](CC)(CC)CCCCc1ccc(Cl)cc1.O=P([O-])(O)O` [CLOFILIUM PHOSPHATE], the figures for the CT with Canis familiaris [1] and in the experiment with Canis familiaris [4] were -5% and -7%, respectively. The “LV FRP” value in the experiment on Canis familiaris [2] is listed as 4%; with Canis familiaris [5], 10%. Also, the results for the Mean blood pressure in the experiment on Canis familiaris [3] and in the experiment with Canis familiaris [6] were 0% and -2%, respectively.
